Test results: ChEMBL document CHEMBL1146496, “Expanding the strategies in natural product studies of marine-derived fungi: a chemical investigation of penicillium obtained from deep water sediment” (J Nat Prod, 2004)
Values after ≈ are worked out from the molar mass of the structure shown.

How the values were obtained:
[1] = Cytotoxicity against human H116 cells assessed as zone units at 6.8 mg/mL by disk diffusion soft agar colony formation assay; assay type: functional
Method in brief: (§1)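 Soft agar colony formation with disk diffusion. Sample dissolved in 250 µL DMSO; a 15 µL aliquot at the stated concentration is spotted on a cellulose disk laid on agar containing the cells. After incubation, the zone of colony inhibition is measured in zone units (200 zu = 6 mm). Activity is defined as ≥300 zu.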

[2] = Cytotoxicity against human H125 cells assessed as zone units at 6.8 mg/mL by disk diffusion soft agar colony formation assay; assay type: functional; method in brief: as §1
MDA-MB-435 = assay: Cytotoxicity against human MDA-MB-435 after 48 hrs by SRB assay; assay type: functional, cell-based; details: MDA-MB-435, 48 h
Method in brief: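 MDA-MB-435 cells plated and left to attach and grow 24 h, then exposed to compound or ethanol vehicle for 48 h. Cells fixed with 10% trichloroacetic acid, stained with 0.4% sulforhodamine B, absorbance read at 560 nm. Full dose–response in triplicate; IC50 (50% proliferation inhibition) taken from the linear portion of the log-dose–response curve.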

L1210 [3] = assay: Cytotoxicity against mouse L1210 cells assessed as zone units at 6.8 mg/mL by disk diffusion soft agar colony formation assay; assay type: functional; method in brief: as §1
MC-38 [4] = assay: Cytotoxicity against mouse C38 cells assessed as zone units at 6.8 mg/mL by disk diffusion soft agar colony formation assay; assay type: functional; method in brief: as §1
[5] = Cytotoxicity against mouse CFU-GM cells assessed as zone units at 6.8 mg/mL by disk diffusion soft agar colony formation assay; assay type: cell-based; method in brief: as §1
L1210 [6] = assay: Cytotoxicity against mouse L1210 cells assessed as zone units at 8.0 mg/mL by disk diffusion soft agar colony formation assay; assay type: functional; method in brief: as §1
[7] = Cytotoxicity against human H116 cells assessed as zone units at 8.0 mg/mL by disk diffusion soft agar colony formation assay; assay type: functional; method in brief: as §1
[8] = Cytotoxicity against human H125 cells assessed as zone units at 8.0 mg/mL by disk diffusion soft agar colony formation assay; assay type: functional; method in brief: as §1
MC-38 [9] = assay: Cytotoxicity against mouse C38 cells assessed as zone units at 8.0 mg/mL by disk diffusion soft agar colony formation assay; assay type: functional; method in brief: as §1
[10] = Cytotoxicity against mouse CFU-GM cells assessed as zone units at 8.0 mg/mL by disk diffusion soft agar colony formation assay; assay type: cell-based; method in brief: as §1
CCRF-CEM [11] = assay: Cytotoxicity against human CEM cells assessed as zone units at 4.0 mg/mL by disk diffusion soft agar colony formation assay; assay type: functional; method in brief: as §1
L1210 [12] = assay: Cytotoxicity against mouse L1210 cells assessed as zone units at 4.0 mg/mL by disk diffusion soft agar colony formation assay; assay type: functional; method in brief: as §1
MC-38 [13] = assay: Cytotoxicity against mouse C38 cells assessed as zone units at 4.0 mg/mL by disk diffusion soft agar colony formation assay; assay type: functional; method in brief: as §1
[14] = Cytotoxicity against human H125 cells assessed as zone units at 4.0 mg/mL by disk diffusion soft agar colony formation assay; assay type: functional; method in brief: as §1
[15] = Cytotoxicity against human H116 cells assessed as zone units at 4.0 mg/mL by disk diffusion soft agar colony formation assay; assay type: functional; method in brief: as §1
[16] = Cytotoxicity against mouse CFU-GM cells assessed as zone units at 4.0 mg/mL by disk diffusion soft agar colony formation assay; assay type: cell-based; method in brief: as §1
[17] = Cytotoxicity against human H125 cells assessed as zone units at 6.0 mg/mL by disk diffusion soft agar colony formation assay; assay type: functional; method in brief: as §1
MC-38 [18] = assay: Cytotoxicity against mouse C38 cells assessed as zone units at 6.0 mg/mL by disk diffusion soft agar colony formation assay; assay type: functional; method in brief: as §1
L1210 [19] = assay: Cytotoxicity against mouse L1210 cells assessed as zone units at 6.0 mg/mL by disk diffusion soft agar colony formation assay; assay type: functional; method in brief: as §1
[20] = Cytotoxicity against human H116 cells assessed as zone units at 6.0 mg/mL by disk diffusion soft agar colony formation assay; assay type: functional; method in brief: as §1
[21] = Cytotoxicity against mouse CFU-GM cells assessed as zone units at 6.0 mg/mL by disk diffusion soft agar colony formation assay; assay type: cell-based; method in brief: as §1
L1210 [22] = assay: Cytotoxicity against mouse L1210 cells assessed as zone units at 11.6 mg/mL by disk diffusion soft agar colony formation assay; assay type: functional; method in brief: as §1
[23] = Cytotoxicity against mouse CFU-GM cells assessed as zone units at 11.6 mg/mL by disk diffusion soft agar colony formation assay; assay type: cell-based; method in brief: as §1
MC-38 [24] = assay: Cytotoxicity against mouse C38 cells assessed as zone units at 11.6 mg/mL by disk diffusion soft agar colony formation assay; assay type: functional; method in brief: as §1
[25] = Cytotoxicity against human H125 cells assessed as zone units at 11.6 mg/mL by disk diffusion soft agar colony formation assay; assay type: functional; method in brief: as §1
[26] = Cytotoxicity against human H116 cells assessed as zone units at 11.6 mg/mL by disk diffusion soft agar colony formation assay; assay type: functional; method in brief: as §1
CCRF-CEM [27] = assay: Cytotoxicity against human CEM cells assessed as zone units at 11.6 mg/mL by disk diffusion soft agar colony formation assay; assay type: functional; method in brief: as §1

**Q.** What does the source list for `COC1=CC(=O)[C@]2(C)O[C@@]23C[C@@H](C)O[C@@]13O`?
**A.** Activity [1]: 0 Zone units; Activity [2]: 0 Zone units; IC50 (MDA-MB-435): > 10 µg/mL; Activity (L1210 [3]): 50 Zone units; Activity (MC-38 [4]): 200 Zone units; Activity [5]: 0 Zone units

**Q.** For `COC1=CC(=O)[C@]2(C)O[C@@]23CC(C)OC13O` (stereo partly drawn) [(+)-EPOXYSERINONE B], which Activity (L1210 [6]) is on record?
**A.** 250 Zone units

**Q.** And the Activity [7]?
**A.** 200 Zone units

**Q.** What about the IC50 (MDA-MB-435) of the same compound?
**A.** > 10 µg/mL

**Q.** And the Activity [8]?
**A.** 50 Zone units

**Q.** What about the Activity (MC-38 [9]) of the same compound?
**A.** 400 Zone units

**Q.** What about the Activity [10] of the same compound?
**A.** 400 Zone units

**Q.** Which Activity (CCRF-CEM [11]) does the source give for `COC1=CC(=O)C(C)=C(C[C@H](C)OC=O)C1=O` [(+)-FORMYLANSERINONE B] here?
**A.** 550 Zone units

**Q.** What about the Activity (L1210 [12]) of the same compound?
**A.** 550 Zone units

**Q.** And the Activity (MC-38 [13])?
**A.** 250 Zone units

**Q.** And the Activity [14]?
**A.** 350 Zone units

**Q.** What about the IC50 (MDA-MB-435) of the same compound?
**A.** 2.9 µg/mL (≈ 12.2 µM)

**Q.** What about the Activity [15] of the same compound?
**A.** 400 Zone units

**Q.** And the Activity [16]?
**A.** 600 Zone units

**Q.** What does the source list for `COC1=CC(=O)C(C)=C(CC(C)=O)C1=O` [ANSERINONE A]?
**A.** Activity [17]: 50 Zone units; Activity (MC-38 [18]): 300 Zone units; Activity (L1210 [19]): 300 Zone units; IC50 (MDA-MB-435): 2.22 µg/mL (≈ 10.7 µM); Activity [20]: 50 Zone units; Activity [21]: 150 Zone units

**Q.** For `COC1=CC(=O)C(C)=C(C[C@H](C)O)C1=O` [ANSERINONE B], which Activity (L1210 [22]) is on record?
**A.** 700 Zone units

**Q.** And the Activity [23]?
**A.** 650 Zone units

**Q.** What about the Activity (MC-38 [24]) of the same compound?
**A.** 400 Zone units

**Q.** What about the Activity [25] of the same compound?
**A.** 400 Zone units

**Q.** And the IC50 (MDA-MB-435)?
**A.** 3.6 µg/mL (≈ 17.1 µM)

**Q.** What about the Activity [26] of the same compound?
**A.** 400 Zone units

**Q.** And the Activity (CCRF-CEM [27])?
**A.** 650 Zone units
